# Measurements as given in ChEMBL document CHEMBL4414601 (J Med Chem, 2019).
# Experiments:
# [1] = Permeability of compound by PAMPA
# [2] = test system: Plasmodium falciparum; assay: Antiplasmodial activity against Plasmodium falciparum 3D7A erythrocytic stage assessed as reduction in [3H]hypoxanthine incorporation preincubated for 24 hrs followed by [3H]hypoxanthine addition and measured after 24 hrs by microbeta scintillation counting method; type: functional, organism-based
# How it was run: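 Nine threefold serial dilutions from 5 μM top concentration. Incubated 24 h at 37 °C under 5% CO2/5% O2/90% N2, then 0.2 μCi [3H]-hypoxanthine per well for another 24 h. Cells harvested on glass fibre filters and counted. Data normalized to compound-free parasitized RBCs; IC50 fitted.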
# [3] = test system: L929; assay: Cytotoxicity against mouse L929 cells assessed as reduction in viability by dual luciferase reporter gene assay; type: ADME, cell-based
# [4] = Lipophilicity, LogD of compound by reverse phase HPLC analysis
# [5] = Aqueous solubility of compound; conditions: buffer
# [6] = test system: Plasmodium falciparum; assay: Antiplasmodial activity against […] of Plasmodium falciparum NF54 assessed as reduction in male gametocytes activation preincubated for 48 hrs followed by gametocytes activation and measured after 24 hrs by fluorescence based automated inverted microscopic analysis; type: functional, organism-based
# How it was run: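 Gametocyte activation was triggered by reduced temperature and ookinete medium containing xanthurenic acid. Male exflagellation centres were detected from a 10-frame video, scoring pixel changes caused by flagellar movement shifting surrounding cells.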
# [7] = test system: Plasmodium falciparum; assay: Antiplasmodial activity against […] of Plasmodium falciparum NF54 assessed as reduction in female gametocytes activation preincubated for 48 hrs followed by gametocytes activation and measured after 24 hrs by fluorescence based automated inverted microscopic analysis; type: functional, organism-based
# How it was run: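 NF54 gametocytes were activated by lowered temperature plus ookinete medium with xanthurenic acid and anti-Pfs25-Cy3 antibody (1/2000 final dilution). Cultures were then kept at 26 °C for 24 h in the dark. Activated females were counted by Cy3 anti-Pfs25 fluorescence, with events gated on size, roundness and fluorescence intensity.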
# [8] = Clearance in rat liver microsomes at 0.5 uM measured up to 45 mins in presence of NADPH by HPLC-MS/MS analysis; type: ADME, Microsome
# [9] = Clearance in mouse liver microsomes at 0.5 uM measured up to 45 mins in presence of NADPH by HPLC-MS/MS analysis; type: ADME, Microsome
# [10] = Clearance in human liver microsomes at 0.5 uM measured up to 45 mins in presence of NADPH by HPLC-MS/MS analysis; type: ADME, Microsome
Structure (SMILES),Papp [1] [×10⁻⁶ cm/s],EC50 [2] [µM],EC50 [3] [µM],chromatographic logD [4],solubility [5] [µM],EC50 [6] [nM],EC50 [7] [nM],CLH [8] [mL/min/g],CLH [9] [mL/min/g],CLH [10] [mL/min/g]
Oc1cc(Nc2nccc(-c3sc(C4CCNCC4)nc3-c3ccc(F)cc3)n2)ccn1,2,3.47,100,1.64,–,–,–,–,–,–
CN1CCN(CCNc2nccc(-c3sc(C4CCNCC4)nc3-c3ccc(F)cc3)n2)CC1,1,> 5,100,1.34,238,–,–,–,–,–
Cc1nc(Nc2nccc(-c3sc(C4CCNCC4)nc3-c3ccc(F)cc3)n2)ccc1F,30,> 5,5.2,3.96,16,–,–,–,–,–
Cc1nc(Nc2nccc(-c3sc(C4CCNCC4)nc3-c3ccc(F)cc3)n2)cc(C2CCC2)c1F,–,> 5,18.6,5.52,7,–,–,–,–,–
Cc1nccc(Nc2nccc(-c3sc(C4CCNCC4)nc3-c3ccc(F)cc3)n2)n1,18,0.81,2.5,2.43,47,–,–,–,–,–
CN(C)CCNc1nccc(-c2sc(C3CCNCC3)nc2-c2ccc(F)cc2)n1,2.4,3.11,100,1.07,244,–,–,–,–,–
O[C@H]1CC[C@H](Nc2nccc(-c3sc(C4CCNCC4)nc3-c3ccc(F)cc3)n2)CC1,5.5,> 5,27.5,2.12,287,–,–,–,–,–
CCCS(=O)(=O)Nc1nc(-c2ccc(F)cc2)c(-c2ccnc(Nc3ccc(N4CCNCC4)cc3)n2)s1,–,4.86,100,2.5,–,–,–,–,–,–
CN(C)C(CNc1nccc(-c2sc(C3CCNCC3)nc2-c2ccc(F)cc2)n1)C1CC1 (centres undefined),3.4,2.35,12,1.68,514,–,–,–,–,–
Fc1ccc(-c2nc(C3CCNCC3)sc2-c2ccnc(N3CCC(CN4CCOCC4)CC3)n2)cc1,38,> 5,12.9,3.75,355,–,–,–,–,–
C[C@H]1[C@H](OC(=O)CCC(=O)O)O[C@@H]2O[C@@]3(C)CC[C@H]4[C@H](C)CC[C@@H]1[C@@]24OO3 [ARTESUNATE],–,0.03,–,–,–,> 10000,> 10000,–,–,–
Nc1nccc(-c2sc(C3CCNCC3)nc2-c2ccc(F)cc2)n1,13,2.2,55,1.5,467,–,–,–,–,–
Fc1ccc(-c2nc(C3CCNCC3)sc2-c2ccnc(N3CCCC3)n2)cc1,46,> 5,13.8,3.71,374,–,–,–,–,–
Fc1ccc(-c2nc(C3CCNCC3)sc2-c2ccnc(N3CCC(N4CCOCC4)CC3)n2)cc1,27,2.37,15.5,2.83,251,–,–,–,–,–
OCCNc1nccc(-c2sc(C3CCNCC3)nc2-c2ccc(F)cc2)n1,1,4.05,61.7,1.52,351,–,–,–,–,–
Cc1nnc(Nc2nccc(-c3sc(C4CCNCC4)nc3-c3ccc(F)cc3)n2)s1,8,4.44,4.4,2.02,74,–,–,–,–,–
O=C(Nc1nc(-c2ccc(F)cc2)c(-c2ccnc(Nc3ccc(N4CCNCC4)cc3)n2)s1)C1CC1,2,> 5,25.7,2.53,–,–,–,–,–,–
c1cc(Nc2nccc(-c3sc(C4CCNCC4)nc3C3CC3)n2)ncn1,18,3.45,43.7,1.71,139,–,–,–,–,–
CCOc1nccc(Nc2nccc(-c3sc(C4CCNCC4)nc3-c3ccc(F)cc3)n2)n1,17,0.6,2.1,3.21,35,–,–,–,–,–
Fc1ccc(-c2nc(C3CCNCC3)sc2-c2ccnc(N3CCC(N4CCC4)CC3)n2)cc1,7.2,4.25,25.7,1.63,114,–,–,–,–,–
COc1cc(Nc2nccc(-c3sc(C4CCNCC4)nc3-c3ccc(F)cc3)n2)cc(C)n1,19,0.38,1.2,3.36,–,–,–,–,–,–

Structure (SMILES),Papp [1] [×10⁻⁶ cm/s],EC50 [2] [µM],EC50 [3] [µM],chromatographic logD [4],solubility [5] [µM],EC50 [6] [nM],EC50 [7] [nM],CLH [8] [mL/min/g],CLH [9] [mL/min/g],CLH [10] [mL/min/g]
CN1CCC(Nc2nccc(-c3sc(C4CCNCC4)nc3-c3ccc(F)cc3)n2)C1 (centres undefined),1.7,2.72,37.2,1.14,402,–,–,–,–,–
OC1CCN(c2nccc(-c3sc(C4CCNCC4)nc3-c3ccc(F)cc3)n2)C1 (centres undefined),6.5,> 5,72.4,1.92,273,–,–,–,–,–
Fc1ccc(-c2nc(C3CCNCC3)sc2-c2ccnc(Nc3ccccn3)n2)cc1,33,2.41,6.2,2.96,56,–,–,–,–,–
O=S(=O)(Nc1nc(-c2ccc(F)cc2)c(-c2ccnc(Nc3ccc(N4CCNCC4)cc3)n2)s1)C1CCNCC1,3,> 5,74.1,1.34,–,–,–,–,–,–
Fc1ccc(-c2nc(C3CCNCC3)oc2-c2ccnc(Nc3ccncn3)n2)cc1,19,> 5,21.4,1.79,226,–,–,–,–,–
Fc1ccc(-c2nc(C3CCNCC3)sc2-c2ccnc(NCCN3CCCC3)n2)cc1,1,3.19,38,1.13,297,–,–,–,–,–
Cc1csc(Nc2nccc(-c3sc(C4CCNCC4)nc3-c3ccc(F)cc3)n2)n1,15,3.85,2.2,2.99,40,–,–,–,–,–
Cc1cc(Nc2nccc(-c3sc(C4CCNCC4)nc3-c3ccc(F)cc3)n2)nn1C,20,> 5,5.1,2.52,146,–,–,–,–,–
CN1CCN(c2ccc(Nc3nccc(-c4sc(N)nc4-c4ccc(F)cc4)n3)cc2)CC1,26,> 5,2.5,3.61,8,–,–,–,–,–
CCc1nc(N)nc(N)c1-c1ccc(Cl)cc1 [PYRIMETHAMINE],–,0.1,–,–,–,> 10000,> 10000,–,–,–
CCOC(=O)N1CCC(c2nc(-c3ccc(F)cc3)c(-c3ccnc(Nc4ccc(N5CCN(C)CC5)cc4)n3)s2)CC1,41,> 5,6.5,6.66,23,–,–,–,–,–
COCCNc1nccc(-c2sc(C3CCNCC3)nc2-c2ccc(F)cc2)n1,30,> 5,33.9,2.45,235,–,–,–,–,–
Fc1ccc(-c2nc(N3CCOCC3)sc2-c2ccnc(Nc3ccc(N4CCNCC4)cc3)n2)cc1,28,1.62,3.3,3.99,38,1120,1070,0.59,0.48,0.4
CN1CCC(C(=O)Nc2nc(-c3ccc(F)cc3)c(-c3ccnc(Nc4ccc(N5CCNCC5)cc4)n3)s2)CC1,1,1.46,7.8,2.2,11,630,1310,0.46,0.48,0.4
Fc1ccc(-c2nc(C3CCNCC3)sc2-c2ccnc(Nc3ccn(C4CCNCC4)n3)n2)cc1,3,3.31,100,1.29,131,–,–,–,–,–
Nc1nc(-c2ccc(F)cc2)c(-c2ccnc(Nc3ccc(N4CCOCC4)cc3)n2)s1,3,–,19.5,4.61,26,–,–,–,–,–
Fc1ccc(-c2nc(C3CCNCC3)sc2-c2ccnc(NCCN3CCOCC3)n2)cc1,17,> 5,–,2.02,408,–,–,–,–,–
CCc1cc(Nc2nccc(-c3sc(C4CCNCC4)nc3-c3ccc(F)cc3)n2)nc(C)c1F,–,2.9,4.3,4.92,17,–,–,–,–,–
Fc1ccc(-c2nc(C3CCNCC3)sc2-c2ccnc(Nc3cccnn3)n2)cc1,19,0.98,3.2,2.14,123,–,–,0.95,4.42,0.47
Fc1ccc(-c2nc(C3CCNCC3)sc2-c2ccnc(NCC3CCCO3)n2)cc1 (centres undefined),32,> 5,17,2.77,299,–,–,–,–,–
